Reference: ChEMBL document CHEMBL5543163, “Druglike, 18F-labeled PET Tracers Targeting Fibroblast Activation Protein” (J Med Chem, 2024)

Tests used:
[1] = Drug uptake in tumor of female nude mouse harboring null mutation of CD1 antigen complex xenografted with human HT-29 cells with decreased FAP positive tumor area at 5 to 7.4 MBq, iv measured after 60 mins by immunohistochemistry analysis; type: ADME, organism-based, Neoplasm; details: in vivo, 1 h, dose 5-7.4 MBq
[2] = Drug uptake in urinary bladder of female nude mouse harboring null mutation of CD1 antigen complex assessed as increase in renal excretion at 5.1 to 7.4 MBq, iv measured after 15 to 60 mins by gamma counter analysis; type: ADME, organism-based; details: in vivo, dose lower 5.1 MBq, time lower 15 min, dose upper 7.4 MBq, time upper 60 min
Outline: (§1)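 Female CD1 nude mice, 6–8 weeks old (20–25 g), received the radiotracer through the lateral tail vein. At 15, 30 and 60 min p.i. (n = 3 per time point) blood was drawn by cardiac puncture and the animals were euthanized. Organs were excised, weighed and γ-counted. Uptake is expressed as %ID/g.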

[3] = Octanol/water partition coefficient, logD of compound at 74 kBq incubated for 2 mins by gamma counter method; type: physicochemical
Outline: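 Octanol and PBS phases were mixed and vortexed for 2 min, then centrifuged at 3,000 rpm for 10 min. Aliquots of 0.5 mL from each phase were γ-counted and corrected for mass and density. LogD was taken as log10 of the octanol/PBS radioactivity ratio.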

[4] = Stability in CD1 mouse plasma assessed as drug degradation at 185 kBq measured upto 60 mins by radio-HPLC analysis; type: ADME, cell-free; details: 1 h
Outline: (§2)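 Radiotracer was incubated at 37 °C for up to 60 min in PBS (0.01 M, pH 7.4) or in mouse plasma. Samples were deproteinized with an equal volume of cold ACN and centrifuged. The supernatant was analyzed by radio-HPLC with 30 s fractions γ-counted to give the intact fraction. Triplicates.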

[5] = Stability in female nude mouse harboring null mutation of CD1 antigen complex assessed as drug degradation at 5.1 to 7.4 MBq, iv measured at 60 mins by radio-HPLC analysis; type: ADME, organism-based; details: 1 h, dose 5.1-7.4 MBq
Outline: (§3)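 Female CD1 nude mice received 5.1–7.4 MBq i.v. EDTA blood collected at 15, 30 and 60 min p.i. (n=3 per time point) was centrifuged to plasma, deproteinized with cold ACN and centrifuged. The supernatant was analyzed by radio-HPLC with 30 s fractions γ-counted to give the percent intact tracer.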

[6] = Drug uptake in kidney of female nude mouse harboring null mutation of CD1 antigen complex assessed as increase in renal excretion at 5.1 to 7.4 MBq, iv measured after 15 to 60 mins by gamma counter analysis; type: ADME, organism-based; details: in vivo, dose lower 5.1 MBq, time lower 15 min, dose upper 7.4 MBq, time upper 60 min; outline: as §1
[7] = Ratio of drug level in tumor to liver of female nude mouse harboring null mutation of CD1 antigen complex xenografted with human U-87 MG cells at 5 to 7.4 MBq, iv measured at 60 mins postinjection by gamma counter analysis; type: ADME, organism-based; details: in vivo, 1 h, dose 5-7.4 MBq
Outline: (§4)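 Subcutaneous U-87MG xenografts (5×10^6 cells in DPBS, hind flank) were grown in female CD1 nude mice to about 200 mm3. After tail-vein radiotracer injection and a 60 min dynamic PET scan, tissues were harvested at 60 min p.i. and γ-counted (%ID/g). Tumor-to-tissue ratios are means ± SD of individual ratios, n=4 per tracer.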

[8] = Drug uptake in bone structures of female nude mouse harboring null mutation of CD1 antigen complex xenografted with human U-87 MG cells at 5 to 7.4 MBq, iv measured after 60 mins by gamma counter analysis; type: ADME, organism-based, Bone element; details: in vivo, 1 h, dose 5-7.4 MBq
[9] = Drug uptake in tumor of female nude mouse harboring null mutation of CD1 antigen complex xenografted with human U-87 MG cells at 5 to 7.4 MBq, iv pretreated with (S)-N-(2-(2-cyano-4,4-difluoropyrrolidin-1-yl)-2-oxoethyl)quinoline-4-carboxamide for 30 mins followed by radioligand addition and measured measured after 60 mins by PET/CT analysis; type: ADME, organism-based, Neoplasm; details: in vivo, 1 h, dose 5-7.4 MBq
Outline: (§5)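 U-87MG xenografts (5×10^6 cells, subcutaneous flank) were grown in female CD1 nude mice to about 200 mm3. Dynamic whole-body PET over 60 min p.i. was followed by CT. Images were reconstructed with OSEM 3D and expressed as %ID/mL to give time-activity curves. For blocking, the FAP inhibitor (5 mg/kg) was given via the tail vein 30 min before the tracer; n=4.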

[10] = Drug uptake in tumor of female nude mouse harboring null mutation of CD1 antigen complex xenografted with human U-87 MG cells at 5 to 7.4 MBq, iv measured at 60 mins by PET/CT analysis; type: ADME, organism-based, Neoplasm; details: in vivo, 1 h, dose 5-7.4 MBq; outline: as §5
[11] = Stability in PBS assessed as compound remaining at 185 kBq measured upto 60 mins by radio-HPLC analysis; type: physicochemical; details: read-out: Stability; outline: as §2
[12] = Stability in CD1 mouse plasma assessed as compound remaining at 185 kBq measured upto 60 mins by radio-HPLC analysis; type: ADME, cell-free; details: read-out: Stability; outline: as §2
[13] = Drug uptake in liver of female nude mouse harboring null mutation of CD1 antigen complex at 5.1 to 7.4 MBq, iv measured after 15 to 60 mins by gamma counter analysis; type: ADME, organism-based; details: in vivo, dose lower 5.1 MBq, time lower 15 min, dose upper 7.4 MBq, time upper 60 min; outline: as §1
[14] = Ratio of drug level in tumor to muscle of female nude mouse harboring null mutation of CD1 antigen complex xenografted with human U-87 MG cells at 5 to 7.4 MBq, iv measured at 60 mins postinjection by gamma counter analysis; type: ADME, organism-based; details: in vivo, 1 h, dose 5-7.4 MBq; outline: as §4
[15] = Ratio of drug level in tumor to blood of female nude mouse harboring null mutation of CD1 antigen complex xenografted with human U-87 MG cells at 5 to 7.4 MBq, iv measured at 60 mins postinjection by gamma counter analysis; type: ADME, organism-based; details: tumour, 1 h, dose 5-7.4 MBq; outline: as §4
[16] = Drug uptake in intestine of female nude mouse harboring null mutation of CD1 antigen complex at 5.1 to 7.4 MBq, iv measured after 15 to 60 mins by gamma counter analysis; type: ADME, organism-based; details: in vivo, dose lower 5.1 MBq, time lower 15 min, dose upper 7.4 MBq, time upper 60 min; outline: as §1
[17] = Drug uptake in tumor of female nude mouse harboring null mutation of CD1 antigen complex xenografted with human U-87 MG cells with increased FAP positive tumor area at 5 to 7.4 MBq, iv measured after 60 mins by immunohistochemistry analysis; type: ADME, organism-based, Neoplasm; details: in vivo, 1 h, dose 5-7.4 MBq
[18] = Stability in PBS assessed as drug degradation at 185 kBq measured upto 60 mins by radio-HPLC analysis; type: physicochemical; details: buffer, 1 h; outline: as §2
[19] = Ratio of drug level in tumor to small intestine of female nude mouse harboring null mutation of CD1 antigen complex xenografted with human U-87 MG cells at 5 to 7.4 MBq, iv measured at 60 mins postinjection by gamma counter analysis; type: ADME, organism-based; details: in vivo, 1 h, dose 5-7.4 MBq; outline: as §4
[20] = Drug uptake in skull of female nude mouse harboring null mutation of CD1 antigen complex xenografted with human U-87 MG cells at 5 to 7.4 MBq, iv measured after 60 mins by gamma counter analysis; type: ADME, organism-based; details: in vivo, 1 h, dose 5-7.4 MBq
[21] = Drug uptake in blood of female nude mouse harboring null mutation of CD1 antigen complex at 5.1 to 7.4 MBq, iv measured after 15 to 60 mins by gamma counter analysis; type: ADME, organism-based; details: in vivo, dose lower 5.1 MBq, time lower 15 min, dose upper 7.4 MBq, time upper 60 min; outline: as §1
[22] = Drug uptake in tumor of female nude mouse harboring null mutation of CD1 antigen complex xenografted with human U-87 MG cells at 5 to 7.4 MBq, iv measured after 60 mins by autoradiography; type: ADME, organism-based, Neoplasm; details: in vivo, 1 h, dose 5-7.4 MBq
Outline: (§6)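 Right after imaging and γ-counting, tumors from HT29 or U-87MG xenografts were snap-frozen and embedded in OCT. Sections of 100 µm were exposed overnight to phosphor screens. Non-blocked tumors were compared with tumors from mice pre-injected with the FAP inhibitor.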

[23] = Drug uptake in tumor of female nude mouse harboring null mutation of CD1 antigen complex xenografted with FAP-negative human HT-29 cells at 5 to 7.4 MBq, iv measured after 60 mins by autoradiography; type: ADME, organism-based, Neoplasm; details: in vivo, 1 h, dose 5-7.4 MBq; outline: as §6
[24] = Drug uptake in tumor of female nude mouse harboring null mutation of CD1 antigen complex xenografted with FAP-negative human HT-29 cells at 5 to 7.4 MBq, iv measured at 60 mins by PET/CT analysis; type: ADME, organism-based, Neoplasm; details: in vivo, 1 h, dose 5-7.4 MBq
Outline: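 HT29 xenografts (10×10^6 cells, subcutaneous hind flank) were grown in female CD1 nude mice to about 200 mm3. After tail-vein injection of the tracer, dynamic PET over 60 min was followed by CT. Images were reconstructed with OSEM 3D and tumor uptake was expressed as %ID/mL from time-activity curves, n=4.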

[25] = Stability in female nude mouse harboring null mutation of CD1 antigen complex assessed as compound remaining at 5.1 to 7.4 MBq, iv measured at 60 mins by radio-HPLC analysis; type: ADME, organism-based; details: in vivo, dose 5.1-7.4 MBq, read-out: Stability; outline: as §3
[26] = Drug uptake in tibia of female nude mouse harboring null mutation of CD1 antigen complex xenografted with human U-87 MG cells at 5 to 7.4 MBq, iv measured after 60 mins by gamma counter analysis; type: ADME, organism-based; details: in vivo, 1 h, dose 5-7.4 MBq
[27] = Drug uptake in large intestine of female nude mouse harboring null mutation of CD1 antigen complex assessed as increase in renal excretion at 5.1 to 7.4 MBq, iv measured at 60 mins by gamma counter analysis; type: ADME, organism-based; details: in vivo, 1 h, dose 5.1-7.4 MBq; outline: as §1
Dipeptidyl peptidase 8 = Dipeptidyl peptidase 8 (Homo sapiens, UniProt Q6V1X1); assay: Inhibition of DPP8 (unknown origin)
Chain of Dipeptidyl peptidase 8 (Q6V1X1 whole entry): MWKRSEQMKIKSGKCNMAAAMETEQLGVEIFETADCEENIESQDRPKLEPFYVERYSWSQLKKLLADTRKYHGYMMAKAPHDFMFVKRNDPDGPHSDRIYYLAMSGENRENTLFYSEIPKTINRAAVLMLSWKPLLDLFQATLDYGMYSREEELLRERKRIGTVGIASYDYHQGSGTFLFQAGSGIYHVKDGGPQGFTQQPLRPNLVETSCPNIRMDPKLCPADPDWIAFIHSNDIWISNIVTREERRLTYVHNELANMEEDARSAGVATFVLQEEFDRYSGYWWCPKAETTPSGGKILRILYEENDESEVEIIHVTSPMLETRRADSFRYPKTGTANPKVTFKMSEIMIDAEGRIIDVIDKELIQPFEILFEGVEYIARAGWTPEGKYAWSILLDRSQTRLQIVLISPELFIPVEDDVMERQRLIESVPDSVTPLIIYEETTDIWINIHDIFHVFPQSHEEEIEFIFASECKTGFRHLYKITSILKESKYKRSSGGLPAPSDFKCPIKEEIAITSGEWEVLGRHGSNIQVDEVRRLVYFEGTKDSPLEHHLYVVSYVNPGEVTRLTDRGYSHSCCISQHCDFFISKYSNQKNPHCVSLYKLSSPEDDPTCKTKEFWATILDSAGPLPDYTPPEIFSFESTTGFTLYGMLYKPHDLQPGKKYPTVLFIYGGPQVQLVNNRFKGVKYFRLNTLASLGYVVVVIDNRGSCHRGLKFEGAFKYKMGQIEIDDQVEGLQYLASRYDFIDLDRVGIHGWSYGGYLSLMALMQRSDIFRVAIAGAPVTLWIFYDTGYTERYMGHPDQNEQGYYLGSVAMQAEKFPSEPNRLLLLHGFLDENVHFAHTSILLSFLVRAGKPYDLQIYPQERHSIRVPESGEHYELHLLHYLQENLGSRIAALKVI

N#C[C@@H]1CC(F)(F)CN1C(=O)CNC(=O)c1ccnc2ccc(OCC(O)C[18F])cc12 (stereo not given in full)
Drug uptake [1]: Not Active | Drug uptake [2]: Active | logD at 2 min [3]: 0.18 | Stability [4]: Stable | Stability [5]: Unstable | Drug uptake [6]: Active | Ratio [7]: 2.37 | Drug uptake [8]: Active | Drug uptake [9]: Not Active | Drug uptake [10]: < 3 %ID/ml | remaining at 1 h, 185 kBq [11]: > 70% | remaining at 1 h, 185 kBq [12]: > 70% | Drug uptake [13]: Active | Ratio [14]: 3.6 | Ratio [15]: 6.58 | Drug uptake [16]: Active | Drug uptake [17]: Active | Stability [18]: Stable | Ratio [19]: 0.16 | Drug uptake [20]: Active

N#C[C@@H]1CC(F)(F)CN1C(=O)CNC(=O)c1ccnc2ccc(OCC(O)C(O)C[18F])cc12 (stereo not given in full)
Drug uptake [1]: Not Active | Drug uptake [2]: Active | logD at 2 min [3]: -0.27 | Stability [4]: Stable | Stability [5]: Unstable | Drug uptake [6]: Active | Ratio [7]: 1.67 | Drug uptake [8]: Active | Drug uptake [9]: Not Active | Drug uptake [10]: < 3 %ID/ml | remaining at 1 h, 185 kBq [11]: > 70% | remaining at 1 h, 185 kBq [12]: > 70% | Drug uptake [13]: Active | Ratio [14]: 5.26 | Ratio [15]: 6.56 | Drug uptake [21]: 0.13 % ID/g | Drug uptake [16]: Active | Drug uptake [17]: Active | Stability [18]: Stable | Ratio [19]: 0.12 | Drug uptake [20]: Active

COC(C[18F])COc1ccc2nccc(C(=O)NCC(=O)N3CC(F)(F)C[C@H]3C#N)c2c1 (stereo not given in full)
Drug uptake [1]: Not Active | Drug uptake [2]: Active | logD at 2 min [3]: 0.77 | Stability [4]: Stable | Stability [5]: Unstable | Drug uptake [22]: Active | Drug uptake [6]: Active | Ratio [7]: 1.64 | Drug uptake [8]: Active | Drug uptake [9]: Not Active | Drug uptake [10]: < 3 %ID/ml | remaining at 1 h, 185 kBq [11]: > 70% | Drug uptake [23]: Active | remaining at 1 h, 185 kBq [12]: > 70% | Drug uptake [13]: Active | Ratio [14]: 6.48 | Ratio [15]: 5.01 | Drug uptake [24]: 1.86 %ID/ml | Drug uptake [16]: Active | Drug uptake [17]: Active | Stability [18]: Stable | Ratio [19]: 0.22 | Drug uptake [20]: Active

[2H]C([2H])([18F])[N+](C)(C)CCCOc1ccc2nccc(C(=O)NCC(=O)N3CC(F)(F)C[C@H]3C#N)c2c1
Drug uptake [1]: Not Active | Drug uptake [2]: Active | remaining at 1 h [25]: 56.5% | logD at 2 min [3]: -1.77 | Stability [4]: Stable | Drug uptake [22]: Active | Drug uptake [6]: Active | Ratio [7]: 4.77 | Drug uptake [8]: Active | Drug uptake [9]: Not Active | Drug uptake [10]: 10.16 %ID/ml | remaining at 1 h, 185 kBq [11]: > 70% | Drug uptake [23]: Active | remaining at 1 h, 185 kBq [12]: > 70% | Drug uptake [13]: Active | Ratio [14]: 6.54 | Ratio [15]: 6.35 | Drug uptake [21]: 0.24 % ID/g | Drug uptake [26]: 4.33 % ID/g | Drug uptake [16]: Active | Drug uptake [17]: Active | Drug uptake [27]: 0.38 % ID/g | Stability [18]: Stable | Ratio [19]: 2.43 | Drug uptake [20]: Active

N#C[C@@H]1CC(F)(F)CN1C(=O)CNC(=O)c1ccnc2ccccc12
IC50 (Dipeptidyl peptidase 8): 4.7 µM
